# The list is not random: actives were taken first. Their share in the collection is about 2.4%.
# OPRM1-OPRD1 ag: OPRM1-OPRD1 heterodimerization agonism | activation, % at 9.3 µM | hit rate 0.3% among 340,000 | cells, luminescence | P35372+P41143 | AID 504326;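 note: 0% = vehicle-treated cells and 100% = reference agonist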
# Target sequence (P35372 whole entry, looked up): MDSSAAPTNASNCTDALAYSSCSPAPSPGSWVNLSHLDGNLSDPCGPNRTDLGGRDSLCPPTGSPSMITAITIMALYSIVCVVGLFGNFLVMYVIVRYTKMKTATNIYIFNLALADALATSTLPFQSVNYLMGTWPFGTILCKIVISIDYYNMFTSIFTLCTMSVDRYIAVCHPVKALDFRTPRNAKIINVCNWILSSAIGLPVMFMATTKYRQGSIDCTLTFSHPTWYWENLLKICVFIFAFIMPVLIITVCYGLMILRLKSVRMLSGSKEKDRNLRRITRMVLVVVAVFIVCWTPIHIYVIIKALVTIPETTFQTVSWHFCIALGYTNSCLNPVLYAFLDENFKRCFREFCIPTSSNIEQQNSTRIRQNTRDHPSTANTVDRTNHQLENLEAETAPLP
# Target sequence (P41143 whole entry, looked up): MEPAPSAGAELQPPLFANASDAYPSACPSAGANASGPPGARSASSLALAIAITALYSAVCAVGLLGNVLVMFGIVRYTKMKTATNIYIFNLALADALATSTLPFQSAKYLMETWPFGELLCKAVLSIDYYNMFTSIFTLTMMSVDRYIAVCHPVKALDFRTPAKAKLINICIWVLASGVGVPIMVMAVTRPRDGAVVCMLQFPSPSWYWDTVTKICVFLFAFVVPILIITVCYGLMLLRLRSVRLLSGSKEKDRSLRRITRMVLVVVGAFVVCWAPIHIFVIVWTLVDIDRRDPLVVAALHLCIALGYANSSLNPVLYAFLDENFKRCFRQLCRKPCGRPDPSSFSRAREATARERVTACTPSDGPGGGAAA
# MC4R barr agon: human MC4R agonism via beta-arrestin; P32245; U2OS MC4R beta-arrestin complementation, luminescence; percent of melanotan II response, DMSO zero; activation, % at 8.9 µM; hit rate 0.98% among 360,000;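 active = activation above a per-plate cutoff, the mean activation of sample wells on that plate plus 3 SD, cut at about 8% in these data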
# HTR5A inv ag: HTR5A inverse agonism, opioid heterodimer counter-screen; inhibition, % at 9.3 µM; HTR5A cell line, luminescence; hit rate 0.083% among 340,000; in the data active = inhibition mostly above about 23%, no sharp cut-off; inactive = mostly below about 18%;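 note: 0% = cells with DMSO and 100% = no-cell wells with DMSO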
# MC4R antagonist: blocks human MC4R cAMP signaling; AID 540295; hit rate 0.48% among 360,000; inhibition, % at 6.5 µM; MC4R-expressing cells, MTII-stimulated cAMP, LANCE TR-FRET;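 active = inhibition above its plate's cutoff, the mean of tested wells on that plate plus 3 SD, cut at about 29% in these data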;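 note: 0% = Melanotan II alone and 100% = Melanotan II plus saturating MCL0020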
#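 system = U2OS cells with stable human MC4R expression | also added = Melanotan II challenge after compound preincubation | dosing = one concentration, 6.5 µM nominal | incubation = compound 30 min, challenge 1 h, detection 1 h | measured by = TR-FRET with Eu-cAMP and labeled anti-cAMP, 671 nm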
# MOR-DOR inv ag: inverse agonist of human OPRM1-OPRD1 heterodimerization. hit rate 0.21% among 340,000. P35372+P41143. cell-based MOR-DOR heterodimer luminescence, inverse agonism. inhibition, % at 9.3 µM. AID 504357; in the data active = inhibition above about 22%, passing the limit was not always enough;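 note: 0% = cells with DMSO and 100% = wells without cells with DMSO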
# HTR5A ag: HTR5A agonism, opioid heterodimer counter-screen; P47898; HTR5A agonist assay, luminescence, cell-based; activation, % at 9.3 µM; hit rate 0.61% among 340,000; in the data active = activation mostly above about 9.5%, no sharp cut-off; inactive = mostly below about 7.6%;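 note: 0% = cells with vehicle only and 100% = reference agonist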
# MOR-DOR ag conf: confirmation of human OPRM1-OPRD1 heterodimerization agonists | AID 504904 | hit rate 45% among 830 | cells, MOR-DOR heterodimerization, luminescence complementation | activation, % at 9.3 µM | shares compounds with OPRM1-OPRD1 ag;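 note: 0% = vehicle-treated cells and 100% = reference agonist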
# HTR5A ag counter: counter-screen for OPRM1-OPRD1 agonists: human HTR5A agonism | shares compounds with OPRM1-OPRD1 ag | HTR5A agonist counterscreen, cell luminescence | activation, % at 9.3 µM | hit rate 8% among 830; in the data active = activation above about 17%;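 note: 0% = vehicle-treated cells and 100% = reference agonist response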
# Numbers without * were called inactive; i = inactive; . = no result given. Cut-off read from the data, not from the text of the source, unless noted: active = activation above about 18%; inactive = the rest.
SMILES,OPRM1-OPRD1 ag,MC4R barr agon,HTR5A inv ag,MC4R antagonist,MOR-DOR inv ag,HTR5A ag,MOR-DOR ag conf,HTR5A ag counter
CCc1ccc(C(=O)c2cnc3ccc(OC)cc3c2N2CCN(CC)CC2)cc1,111*,2,7,14,i,-3,-1,-1
CC(=O)Nc1ccc(CNc2nc3cc(-c4ccc(F)cc4)sc3c(=O)n2C)cc1,.,-1,.,20,.,.,.,.
O=C(COc1ccc(/C=N/NC(=O)c2cc3ccccc3o2)cc1Cl)Nc1ccccc1,41*,20*,-27,1,-237,9,3,-4
COc1cc(-c2cc3nc(NCCc4ccncc4)ccn3n2)cc(OC)c1OC,.,-1,.,5,.,.,.,.
CCOc1ccc(C(=O)SC2=NCCS2)cc1,1,-1,2,15,-4,0,.,.
CCn1cc(CN2CCCC(C(=O)Nc3ccc(-c4nc5ccccc5[nH]4)cc3)C2)c(C)n1 (stereo not drawn),31*,-3,12,-2,-165,4,1,-3
O=c1c2ccc(Cl)cc2[nH]c(=S)n1Cc1cccnc1,62*,-1,18,8,-297,-8,54*,0
OC(CNC1CCCc2ccccc21)COc1c(Cl)cccc1Cl (stereo not drawn),20*,-1,1,2,-142,0,4,16
CC(=O)Nc1ccc(S(=O)(=O)NC2=C(N3CCN(Cc4ccccc4)CC3)C(=O)c3ccccc3C2=O)cc1,55*,-3,7,2,-288,-2,69*,-7
CCOC(=O)C1(CC2CCCCO2)CCN(Cc2c(C)cc(C)cc2-n2cccn2)CC1 (stereo not drawn),199*,0,-29,23,i,9,267*,2
COc1ccc(NC(=O)c2cc(-c3cccnc3)nc3c(C)c(C)ccc23)c(OC)c1,0,-1,-16,2,-1,-3,.,.
O=C(C1CCN(S(=O)(=O)c2cccc3cccnc23)CC1)N1CCN(c2ccc(Cl)cc2)CC1,3,1,5,15,-15,-2,.,.
CC1(C)CC[C@]2(C(=O)O[C@@H]3O[C@H](CO)[C@@H](O)[C@H](O)[C@H]3O)CC[C@]3(C)C(=CCC4[C@@]5(C)CC[C@H](O[C@@H]6O[C@H](C(=O)O)[C@@H](O[C@H]7OC[C@@H](O)[C@@H](O)[C@@H]7O)[C@H](O)[C@H]6O)C(C)(C)C5CC[C@]43C)[C@@H]2C1 (stereo partly drawn),-1,-3,-17,4,5,6,.,.
NC(N)=NC(=O)c1nc(Cl)c(N2CCCCCC2)nc1N,72*,1,11,0,-389,-3,95*,-2
O=C1c2ccccc2NC(c2cccc(O)c2)N1Cc1ccco1 (stereo not drawn),-2,0,-26,12,9,3,.,.
Cc1c(NC(=O)COC(=O)c2ccc(O)cc2)c(=O)n(-c2ccccc2)n1C,-4,-2,13,2,15,1,.,.
Cc1ccc2sc(N(CCCN(C)C)C(=O)c3ccc(S(=O)(=O)N4CCOCC4)cc3)nc2c1C,-3,-2,0,1,15,0,.,.
COc1ccc(C(=O)N2CCN(c3nc4cc(C)cc(C)c4cc3C#N)CC2)cc1,.,0,.,-5,.,.,.,.
OC(c1cc(C(F)(F)F)nc2c(Cl)cc(Cl)cc12)C1CCCCN1 (stereo not drawn),31*,0,-42,-4,-139,12*,1,3
N#C/C(=C(/O)C(Cl)(Cl)Cl)c1nc2ccccc2[nH]1,21*,-1,1,8,-108,0,10,6
CCN(CC)S(=O)(=O)c1cc(NC(=O)CSc2nccn2C)ccc1C,-3,-1,-1,8,14,0,.,.
COc1cccc(C(=O)Nc2ccc3c(c2)C(=O)c2ccccc2C3=O)c1,38*,1,-14,-12,-261,-1,53*,11
CN(C)C(CNC(=O)CCc1nc2ccccc2s1)c1ccccc1 (stereo not drawn),33*,-1,-14,1,-267,5,0,0
CN(C)c1ccc(/C=N/NC(=O)c2ccc(NC(=O)c3ccccc3)cc2)cc1,19*,2,12,7,-93,0,34*,20*
CCc1ccccc1NC(=O)C1CCN(S(C)(=O)=O)CC1,.,0,.,11,.,.,.,.
SMILES,OPRM1-OPRD1 ag,MC4R barr agon,HTR5A inv ag,MC4R antagonist,MOR-DOR inv ag,HTR5A ag,MOR-DOR ag conf,HTR5A ag counter
CN(CCO)CCC(=O)NC1(C)CS(=O)(=O)CC1S(=O)(=O)O (stereo not drawn),-4,0,-4,-4,19,-1,.,.
Nc1nc(N)nc(COc2ccccc2)n1,-2,0,-12,-6,12,5,.,.
COc1ccc(C2CC(c3ccccc3)=NN2C(=O)c2cccs2)cc1 (stereo not drawn),8,5,7,2,-38,6,.,.
Cc1ccc(S(=O)(=O)N2CCCC2C(=O)NCc2ccccc2Cl)cc1 (stereo not drawn),2,0,-2,8,-10,1,.,.
COC(=O)C1=C(C)N(CCCC(=O)O)C(=O)NC1c1ccccc1OS(=O)(=O)c1ccccc1[N+](=O)[O-] (stereo not drawn),51*,0,6,2,-296,-2,47*,5
O=C(c1ccccc1)N1N=C(c2ccccc2)CC1c1cccs1 (stereo not drawn),0,2,2,12,-1,0,.,.
OC(CNCC(c1ccc(Cl)cc1Cl)c1c[nH]c2ccccc12)c1ccccc1 (stereo not drawn),55*,1,-42,-8,-271,15*,0,1
CN(C)C(CNC(C(=O)Nc1ccc(F)cc1)c1ccccc1)c1ccccc1 (stereo not drawn),230*,2,-8,2,i,3,0,3
Cc1ccccc1NC(=S)NCC(c1cccnc1)N(C)C (stereo not drawn),216*,-1,0,-1,i,0,211*,1
Cc1cccc([C@H]2[C@@H]3C=CCC[C@@H]3C(=O)N2Cc2ccccc2)c1,7,4,1,2,-34,0,.,.
COc1ccc(/C=N/NC(=O)COc2ccc(Cl)cc2Cl)cc1Cn1nc(C)cc1C,28*,18*,7,-3,-194,11,1,5
O=C(N/N=C/c1cccnc1)c1ccccc1OCc1ccc(Br)cc1,24*,0,8,6,-126,-3,14,5

# Source: PubChem BioAssay
